These results are taken from ChEMBL document CHEMBL5260840 (J Med Chem, 2019).

Active and inactive are the calls of the source. The rule behind the calls is not given here.

Assay [1] concerns the target T1, von Hippel-Lindau disease tumor suppressor/Bromodomain-containing protein 7 (Homo sapiens) (UniProt Q9NPI1+P40337). Nature of the assay: PROTAC activity at VHL/BRD7 in human HeLa cells assessed as protein degradation at 1 uM incubated for 16 hrs by Western blot analysis relative to control. Type of assay: cell-based. In general terms: A western blot detects proteins with antibodies after separation by electrophoresis.

Assay [2] has as its target T2, Von Hippel-Lindau disease tumor suppressor/Elongin B/Elongin C (Homo sapiens) (UniProt P40337+Q15370+Q15369). Nature of the assay: Negative co-operative binding affinity to 6His-tagged human VHL/ElonginC/ElonginB expressed in Escherichia coli BL21 (DE3) cells assessed as total gibb's free energy change in the presence of BRD9-BD as complex with compound by ITC analysis. On the technique in general: In ITC the heat of successive injections is recorded.

Assay [3] has as its target T2, Von Hippel-Lindau disease tumor suppressor/Elongin B/Elongin C (Homo sapiens). Description: Co-operative binding affinity to 6His-tagged human VHL/ElonginC/ElonginB expressed in Escherichia coli BL21 (DE3) cells assessed as maximal intensity in the presence of BRD9-BD as complex with compound incubated for 1 hrs by AlphaLISA proximity assay. (Bead proximity is the source of the signal in Alpha formats.)

Assay [4] has the same target. Description: Negative co-operative binding affinity to 6His-tagged human VHL/ElonginC/ElonginB expressed in Escherichia coli BL21 (DE3) cells assessed as change in entropy in the presence of BRD9-BD as complex with compound by ITC analysis.
For assay [5], the target named is T3, von Hippel-Lindau disease tumor suppressor/Bromodomain-containing protein 9 (Homo sapiens) (UniProt Q9H8M2+P40337). Nature of the assay: PROTAC activity at VHL/BRD9 in human HeLa cells assessed as protein degradation at 1 uM incubated for 16 hrs by Western blot analysis relative to control. Type of assay: cell-based. A digest of the protocol: (§1)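 HeLa cells treated with compound for the stated time before harvest; BRD9, BRD7 and β-actin detected by Western blot with β-actin loading control; band intensities quantified.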

The target in assay [6] is T1, von Hippel-Lindau disease tumor suppressor/Bromodomain-containing protein 7 (Homo sapiens). Description: PROTAC activity at VHL/BRD7 in human HeLa cells assessed as remaining BRD7 protein level at 1 uM incubated for 16 hrs by Western blot analysis relative to control. Type of assay: cell-based.
Assay [7] concerns the target T2, Von Hippel-Lindau disease tumor suppressor/Elongin B/Elongin C (Homo sapiens). Nature of the assay: Binding affinity to 6His-tagged human VHL/ElonginC/ElonginB expressed in Escherichia coli BL21 (DE3) cells assessed as change in entropy by ITC analysis.
For assay [8], the target named is T3, von Hippel-Lindau disease tumor suppressor/Bromodomain-containing protein 9 (Homo sapiens). Description: PROTAC activity at VHL/BRD9 in human HeLa cells assessed as remaining BRD9 protein level at 1 uM incubated for 16 hrs by Western blot analysis relative to control. The class given is cell-based. The gist of the method: as §1
The target in assay [9] is T1, von Hippel-Lindau disease tumor suppressor/Bromodomain-containing protein 7 (Homo sapiens). Nature of the assay: PROTAC activity at VHL/BRD7 in human HeLa cells assessed as protein degradation at 1 uM incubated for 4 hrs by Western blot analysis relative to control. Type of assay: cell-based.
Assay [10] concerns the target T2, Von Hippel-Lindau disease tumor suppressor/Elongin B/Elongin C (Homo sapiens). Description: Negative co-operative binding affinity to 6His-tagged human VHL/ElonginC/ElonginB expressed in Escherichia coli BL21 (DE3) cells assessed as change in enthalpy in the presence of BRD9-BD as complex with compound by ITC analysis.
Assay [11] concerns the target T3, von Hippel-Lindau disease tumor suppressor/Bromodomain-containing protein 9 (Homo sapiens). Nature of the assay: PROTAC activity at VHL/BRD9 in human HeLa cells assessed as protein degradation at 1 uM incubated for 4 hrs by Western blot analysis relative to control. The class given is cell-based. The gist of the method: as §1
Assay [12] addresses T4, Bromodomain-containing protein 9 (Homo sapiens) (UniProt Q9H8M2).
T4 sequence (whole entry): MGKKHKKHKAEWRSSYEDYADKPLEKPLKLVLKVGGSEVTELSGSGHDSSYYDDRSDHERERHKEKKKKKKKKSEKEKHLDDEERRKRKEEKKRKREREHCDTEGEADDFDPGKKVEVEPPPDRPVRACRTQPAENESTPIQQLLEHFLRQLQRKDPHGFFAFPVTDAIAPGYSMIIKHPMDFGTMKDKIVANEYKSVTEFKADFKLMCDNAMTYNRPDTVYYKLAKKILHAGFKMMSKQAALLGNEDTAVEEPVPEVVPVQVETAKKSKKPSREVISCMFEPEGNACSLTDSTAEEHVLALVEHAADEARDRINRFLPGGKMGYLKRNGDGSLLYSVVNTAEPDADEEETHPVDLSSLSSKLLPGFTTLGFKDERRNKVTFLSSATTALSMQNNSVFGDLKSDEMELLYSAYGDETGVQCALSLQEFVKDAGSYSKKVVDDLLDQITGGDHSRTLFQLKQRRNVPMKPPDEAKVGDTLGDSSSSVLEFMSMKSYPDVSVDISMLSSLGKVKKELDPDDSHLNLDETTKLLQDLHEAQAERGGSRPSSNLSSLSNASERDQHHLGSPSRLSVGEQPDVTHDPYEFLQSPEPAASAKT
Description: Binding affinity to 6His-tagged human BRD9 bromodomain (134 to 239 residues) expressed in Escherichia coli BL21 (DE3) cells assessed as change in entropy by ITC analysis.

Assay [13] addresses T4, Bromodomain-containing protein 9 (Homo sapiens). Description: Binding affinity to 6His-tagged human BRD9 bromodomain (134 to 239 residues) expressed in Escherichia coli BL21 (DE3) cells assessed as change in enthalpy by ITC analysis.
For assay [14] the target is unchanged. Nature of the assay: Binding affinity to 6His-tagged human BRD9 bromodomain (134 to 239 residues) expressed in Escherichia coli BL21 (DE3) cells assessed as gibbs free energy change by ITC analysis.
For assay [15], the target named is T1, von Hippel-Lindau disease tumor suppressor/Bromodomain-containing protein 7 (Homo sapiens). Description: PROTAC activity at VHL/BRD7 in human HeLa cells assessed as remaining BRD7 protein level at 1 uM incubated for 4 hrs by Western blot analysis relative to control. Type of assay: cell-based.
For assay [16], the target named is T2, Von Hippel-Lindau disease tumor suppressor/Elongin B/Elongin C (Homo sapiens). Description: Binding affinity to 6His-tagged human VHL/ElonginC/ElonginB expressed in Escherichia coli BL21 (DE3) cells assessed as change in enthalpy by ITC analysis.
Assay [17] deals with T1, von Hippel-Lindau disease tumor suppressor/Bromodomain-containing protein 7 (Homo sapiens). Description: PROTAC activity at VHL/BRD7 in human Ri-1 cells assessed as BRD7 protein degradation at 100 nM incubated for 4 hrs by MS proteomics analysis. Type of assay: cell-based.
Assay [18] addresses T3, von Hippel-Lindau disease tumor suppressor/Bromodomain-containing protein 9 (Homo sapiens). Description: PROTAC activity at VHL/BRD9 in human Ri-1 cells assessed as BRD9 protein degradation at 100 nM incubated for 4 hrs by Western blot analysis. The class given is cell-based. The gist of the method:
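Ri-1 cells exposed to compound for the stated time before harvest; BRD9, BRD7 and β-actin measured by Western blot, band intensities quantified and set against DMSO-treated control.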

For assay [19], the target named is T1, von Hippel-Lindau disease tumor suppressor/Bromodomain-containing protein 7 (Homo sapiens). Description: PROTAC activity at VHL/BRD7 in human Ri-1 cells assessed as BRD7 protein degradation at 100 nM incubated for 4 hrs by Western blot analysis. Type of assay: cell-based.
The target in assay [20] is T3, von Hippel-Lindau disease tumor suppressor/Bromodomain-containing protein 9 (Homo sapiens). Description: PROTAC activity at VHL/BRD9 in human Ri-1 cells assessed as BRD9 protein degradation at 100 nM incubated for 4 hrs by MS proteomics analysis. The class given is cell-based. A digest of the protocol: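 RI-1 cells treated in triplicate with compound (100 nM) or DMSO for 4 h; whole-cell proteome quantified by MS (6273 proteins), fold change versus control with t-test P-values.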

T2 sequence (P40337 whole entry, looked up): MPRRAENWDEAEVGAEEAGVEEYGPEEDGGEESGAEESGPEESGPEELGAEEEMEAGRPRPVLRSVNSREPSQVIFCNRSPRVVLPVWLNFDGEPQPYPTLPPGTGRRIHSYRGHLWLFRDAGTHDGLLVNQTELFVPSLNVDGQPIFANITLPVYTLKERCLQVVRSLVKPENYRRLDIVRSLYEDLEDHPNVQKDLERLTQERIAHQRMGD
T2 sequence (Q15369 whole entry, looked up): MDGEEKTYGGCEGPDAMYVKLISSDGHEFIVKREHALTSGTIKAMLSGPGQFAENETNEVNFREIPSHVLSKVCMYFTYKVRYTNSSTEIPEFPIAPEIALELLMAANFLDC
T2 sequence (Q15370 whole entry, looked up): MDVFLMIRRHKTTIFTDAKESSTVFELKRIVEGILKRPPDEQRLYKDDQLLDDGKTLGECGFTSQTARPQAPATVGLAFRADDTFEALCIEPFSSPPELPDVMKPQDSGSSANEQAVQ
T1 sequence (P40337 whole entry, looked up): as the sequence (P40337 whole entry, looked up) above
T1 sequence (Q9NPI1 whole entry, looked up): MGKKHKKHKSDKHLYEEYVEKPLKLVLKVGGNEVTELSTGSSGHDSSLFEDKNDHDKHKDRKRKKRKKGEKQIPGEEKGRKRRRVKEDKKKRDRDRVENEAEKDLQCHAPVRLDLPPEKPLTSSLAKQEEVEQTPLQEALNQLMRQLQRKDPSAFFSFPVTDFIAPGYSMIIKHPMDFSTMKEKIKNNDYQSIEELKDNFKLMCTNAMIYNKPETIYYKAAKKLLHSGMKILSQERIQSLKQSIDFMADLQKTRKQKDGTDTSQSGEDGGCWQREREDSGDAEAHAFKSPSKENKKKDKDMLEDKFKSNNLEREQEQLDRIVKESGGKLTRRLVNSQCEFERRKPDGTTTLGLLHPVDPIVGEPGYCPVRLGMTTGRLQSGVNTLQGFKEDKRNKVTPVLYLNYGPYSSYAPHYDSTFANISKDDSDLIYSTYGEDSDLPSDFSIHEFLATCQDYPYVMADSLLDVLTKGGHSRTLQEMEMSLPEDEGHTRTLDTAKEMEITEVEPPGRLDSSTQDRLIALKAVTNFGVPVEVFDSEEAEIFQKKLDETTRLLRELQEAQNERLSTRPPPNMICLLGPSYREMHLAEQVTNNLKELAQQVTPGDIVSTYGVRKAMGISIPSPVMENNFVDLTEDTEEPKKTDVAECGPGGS
T3 sequence (P40337 whole entry, looked up, one chain of several): as the sequence (P40337 whole entry, looked up) above

In the case of `COc1cc(-c2cn(C)c(=O)c3cnccc23)cc(OC)c1CN1CCN(CCOCCOCC(=O)N[C@H](C(=O)N2C[C@H](O)C[C@H]2C(=O)NCc2ccc(-c3scnc3C)cc2)C(C)(C)C)CC1`, the Activity was 30% in assay [1]; 1 10^6No_unit in [3]; 30% in assay [5]; 83% in [6]; 70% in assay [8]; 20% in assay [9]. Further, the Activity in assay [11] was 20%; in assay [15], 68%. The deltaG in assay [2] was -20.4 kcal/mol; in assay [14], -10.7 kcal/mol. The values for the -TdeltaS in assay [4], in assay [7] and in assay [12] were -3.3 kcal/mol, 4.9 kcal/mol and 1.8 kcal/mol, respectively. The results for the deltaH in assay [10], in [13] and in assay [16] were -6.4 kcal/mol, -12.5 kcal/mol and -15.2 kcal/mol, respectively.

As for `COc1cc(-c2cn(C)c(=O)c3cnccc23)cc(OC)c1CN1CCN(CCCCCOc2cc(-c3scnc3C)ccc2CNC(=O)[C@@H]2C[C@H](O)CN2C(=O)[C@@H](NC(=O)C2(F)CC2)C(C)(C)C)CC1`, the result in assay [17], in assay [18], in [19] and in [20] was inactive.
